Legend:
[1] = molecular target: Receptor tyrosine-protein kinase erbB-2 (Homo sapiens, UniProt P04626); test: Inhibition of ERBB2 (unknown origin)
Outline: (§1)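 Biochemical (cell-free) assay within a panel of 24 protein kinases. Results reported as IC50 values. Procedure as described in earlier work.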

Ephrin type-B receptor 4 = molecular target: T1, Ephrin type-B receptor 4 (Homo sapiens, UniProt P54760); test: Inhibition of EPHB4 (unknown origin); outline: as §1
T1 sequence (P54760 whole entry): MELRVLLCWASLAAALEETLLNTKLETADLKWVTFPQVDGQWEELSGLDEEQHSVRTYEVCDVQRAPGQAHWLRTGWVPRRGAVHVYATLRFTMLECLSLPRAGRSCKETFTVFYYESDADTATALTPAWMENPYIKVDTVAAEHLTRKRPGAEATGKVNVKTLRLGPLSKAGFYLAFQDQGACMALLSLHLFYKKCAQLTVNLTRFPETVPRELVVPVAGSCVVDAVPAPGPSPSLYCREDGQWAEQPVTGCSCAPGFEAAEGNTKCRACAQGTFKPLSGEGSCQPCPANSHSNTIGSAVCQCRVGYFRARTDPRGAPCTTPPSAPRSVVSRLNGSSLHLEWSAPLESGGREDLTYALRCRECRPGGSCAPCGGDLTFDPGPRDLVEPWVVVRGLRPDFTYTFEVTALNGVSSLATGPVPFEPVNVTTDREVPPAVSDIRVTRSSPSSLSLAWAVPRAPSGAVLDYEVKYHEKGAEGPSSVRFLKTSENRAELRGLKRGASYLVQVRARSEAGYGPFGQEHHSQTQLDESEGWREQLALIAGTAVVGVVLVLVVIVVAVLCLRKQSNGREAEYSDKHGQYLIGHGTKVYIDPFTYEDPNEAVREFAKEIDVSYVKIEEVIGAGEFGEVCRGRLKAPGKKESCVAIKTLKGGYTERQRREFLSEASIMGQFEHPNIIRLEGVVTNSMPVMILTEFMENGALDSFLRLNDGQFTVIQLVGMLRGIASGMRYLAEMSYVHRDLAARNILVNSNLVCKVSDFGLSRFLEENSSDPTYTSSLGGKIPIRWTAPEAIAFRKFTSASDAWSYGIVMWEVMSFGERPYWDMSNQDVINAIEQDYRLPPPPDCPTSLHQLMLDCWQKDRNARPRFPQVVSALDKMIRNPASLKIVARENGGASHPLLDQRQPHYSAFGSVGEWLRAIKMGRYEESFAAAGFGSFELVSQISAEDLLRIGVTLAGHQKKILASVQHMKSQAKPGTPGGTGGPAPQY

Receptor tyrosine-protein kinase erbB-2, sequence (P04626 whole entry): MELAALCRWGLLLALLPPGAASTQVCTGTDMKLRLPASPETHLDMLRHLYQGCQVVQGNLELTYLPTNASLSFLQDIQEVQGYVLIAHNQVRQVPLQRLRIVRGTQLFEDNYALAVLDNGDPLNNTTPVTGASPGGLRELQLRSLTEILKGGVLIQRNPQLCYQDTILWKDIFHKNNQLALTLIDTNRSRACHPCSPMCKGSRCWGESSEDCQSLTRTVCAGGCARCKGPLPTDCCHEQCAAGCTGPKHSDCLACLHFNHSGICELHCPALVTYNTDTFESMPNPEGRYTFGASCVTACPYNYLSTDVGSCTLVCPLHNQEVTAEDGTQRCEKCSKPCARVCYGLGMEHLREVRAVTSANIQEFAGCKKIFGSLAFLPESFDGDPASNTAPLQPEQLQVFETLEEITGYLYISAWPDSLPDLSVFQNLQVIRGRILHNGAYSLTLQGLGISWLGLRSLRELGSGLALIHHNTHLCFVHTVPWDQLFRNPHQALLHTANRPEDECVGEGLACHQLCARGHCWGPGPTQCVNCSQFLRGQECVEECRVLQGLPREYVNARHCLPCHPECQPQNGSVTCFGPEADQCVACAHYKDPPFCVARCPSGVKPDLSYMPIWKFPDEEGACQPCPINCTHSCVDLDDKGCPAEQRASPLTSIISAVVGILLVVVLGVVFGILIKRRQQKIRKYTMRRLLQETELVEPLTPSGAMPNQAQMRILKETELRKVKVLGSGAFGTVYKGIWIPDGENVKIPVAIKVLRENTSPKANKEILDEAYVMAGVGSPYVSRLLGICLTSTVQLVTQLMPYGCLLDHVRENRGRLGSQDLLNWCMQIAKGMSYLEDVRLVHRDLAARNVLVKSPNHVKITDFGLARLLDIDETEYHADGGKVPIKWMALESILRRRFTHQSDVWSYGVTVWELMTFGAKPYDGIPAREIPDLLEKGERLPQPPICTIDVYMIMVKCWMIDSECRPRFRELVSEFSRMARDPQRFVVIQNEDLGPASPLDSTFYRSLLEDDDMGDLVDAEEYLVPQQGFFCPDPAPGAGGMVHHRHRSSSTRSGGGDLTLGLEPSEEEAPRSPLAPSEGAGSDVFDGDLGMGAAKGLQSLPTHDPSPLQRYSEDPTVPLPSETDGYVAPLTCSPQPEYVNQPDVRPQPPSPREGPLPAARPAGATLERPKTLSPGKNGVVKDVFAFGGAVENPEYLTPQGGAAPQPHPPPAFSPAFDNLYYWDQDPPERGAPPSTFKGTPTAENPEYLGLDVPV

| SMILES | IC50 [1] [µM] | IC50 (Ephrin type-B receptor 4) [µM] |
| --- | --- | --- |
| O=NC(Cc1cc(Br)c(O)c(-c2cc(CC(N=O)C(=O)NCCc3ccc(O)c(Br)c3)cc(Br)c2O)c1)C(=O)NCCc1ccc(O)c(Br)c1 (stereo not drawn) [BASTADIN 3] | 2.1 | – |
| O=NC(Cc1cc(Br)c(O)c(Oc2ccc(CCNC(=O)C(Cc3cc(Br)c(O)c(-c4cc(CC(N=O)C(=O)NCCc5ccc(O)c(Br)c5)cc(Br)c4O)c3)N=O)cc2Br)c1)C(=O)NCCc1ccc(O)c(Br)c1 (stereo not drawn) [Sesquibastadin 1] | 2.1 | 3.4 |

— BindingDB's records for doi:10.1021/np300764u (Heinrich-Heine University, 2013)
